Measured values: paper PMC4744243 (Oncogene, 2015)
Like-named read-outs stand apart in the source and are kept apart here.

Tests used:
PRC2^WT = PRC2^WT (Homo sapiens, UniProt Q15910); format: biochemical; conditions: read-out: IC50 WT, [SAM] 1 µM
PRC2^Y111L = PRC2^Y111L (Homo sapiens, UniProt Q15910, Y111L); format: biochemical; conditions: for IC50: read-out: IC50 Y111L, [SAM] 1 µM; for IC50 Y111L: [SAM] 20 μM
PRC2^Y641N/Y661D = PRC2^Y641N/Y661D (Homo sapiens, UniProt Q15910, Y641N/Y661D); format: biochemical; conditions: for IC50: read-out: IC50 Y641N/Y6661D, [SAM] 20 μM
Chain of PRC2^Y641N/Y661D (Q15910 whole entry Y641N/Y661D): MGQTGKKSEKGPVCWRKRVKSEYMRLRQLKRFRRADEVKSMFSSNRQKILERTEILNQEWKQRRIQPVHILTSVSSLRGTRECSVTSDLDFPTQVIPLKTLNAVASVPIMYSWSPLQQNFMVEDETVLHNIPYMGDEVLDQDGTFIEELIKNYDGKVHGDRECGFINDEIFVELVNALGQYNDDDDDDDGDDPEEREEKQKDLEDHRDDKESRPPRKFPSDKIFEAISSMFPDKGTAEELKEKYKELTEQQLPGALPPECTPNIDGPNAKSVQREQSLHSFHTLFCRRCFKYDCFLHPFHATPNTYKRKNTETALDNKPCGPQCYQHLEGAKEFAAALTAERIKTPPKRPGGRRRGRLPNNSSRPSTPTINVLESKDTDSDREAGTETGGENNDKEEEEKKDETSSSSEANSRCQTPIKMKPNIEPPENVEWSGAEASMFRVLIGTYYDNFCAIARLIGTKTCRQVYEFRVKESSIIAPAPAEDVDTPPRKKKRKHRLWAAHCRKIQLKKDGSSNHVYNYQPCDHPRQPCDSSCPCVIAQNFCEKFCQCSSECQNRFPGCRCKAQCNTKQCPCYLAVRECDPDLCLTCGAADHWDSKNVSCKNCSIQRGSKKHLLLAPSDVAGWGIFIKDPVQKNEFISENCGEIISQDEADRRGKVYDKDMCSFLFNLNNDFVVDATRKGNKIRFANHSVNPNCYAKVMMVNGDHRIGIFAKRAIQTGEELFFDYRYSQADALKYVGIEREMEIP
Chain of PRC2^Y641N/Y661D (O75530 whole entry partner): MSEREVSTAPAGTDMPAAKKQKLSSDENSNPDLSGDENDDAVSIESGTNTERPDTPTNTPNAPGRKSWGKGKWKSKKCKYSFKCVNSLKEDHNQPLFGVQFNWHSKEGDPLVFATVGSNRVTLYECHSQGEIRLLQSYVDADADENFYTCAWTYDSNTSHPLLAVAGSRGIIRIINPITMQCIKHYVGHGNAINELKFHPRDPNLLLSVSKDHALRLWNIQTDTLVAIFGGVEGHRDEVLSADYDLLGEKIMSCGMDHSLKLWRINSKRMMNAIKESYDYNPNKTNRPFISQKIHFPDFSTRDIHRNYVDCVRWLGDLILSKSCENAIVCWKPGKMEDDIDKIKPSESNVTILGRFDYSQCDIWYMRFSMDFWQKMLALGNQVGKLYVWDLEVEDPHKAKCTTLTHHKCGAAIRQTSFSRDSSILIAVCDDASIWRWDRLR
Chain of PRC2^Y641N/Y661D (Q15022 whole entry partner): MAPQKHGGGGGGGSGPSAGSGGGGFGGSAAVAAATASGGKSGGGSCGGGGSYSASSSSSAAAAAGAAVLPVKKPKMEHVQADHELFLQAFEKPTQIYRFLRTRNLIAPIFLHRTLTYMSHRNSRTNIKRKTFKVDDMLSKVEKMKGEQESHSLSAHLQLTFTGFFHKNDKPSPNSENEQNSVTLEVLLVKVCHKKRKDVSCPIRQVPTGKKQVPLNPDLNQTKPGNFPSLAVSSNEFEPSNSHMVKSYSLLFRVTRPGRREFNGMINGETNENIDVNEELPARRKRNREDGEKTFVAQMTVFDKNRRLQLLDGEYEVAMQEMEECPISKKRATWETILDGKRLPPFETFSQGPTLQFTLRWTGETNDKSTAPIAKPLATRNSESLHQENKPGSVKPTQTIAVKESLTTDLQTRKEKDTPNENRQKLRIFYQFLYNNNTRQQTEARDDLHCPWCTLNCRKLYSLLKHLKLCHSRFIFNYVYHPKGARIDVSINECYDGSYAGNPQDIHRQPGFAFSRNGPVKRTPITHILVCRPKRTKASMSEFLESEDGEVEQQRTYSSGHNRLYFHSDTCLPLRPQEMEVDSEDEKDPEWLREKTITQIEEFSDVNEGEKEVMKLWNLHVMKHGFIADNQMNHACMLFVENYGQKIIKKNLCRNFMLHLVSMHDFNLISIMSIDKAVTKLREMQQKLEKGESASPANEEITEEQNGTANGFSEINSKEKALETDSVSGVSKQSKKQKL

[1] = test system: K-P (KARPAS422-parental cells); format: cell-based; conditions: 10 μM for 6 days
[2] = test system: K-R2- and K-R10-derived cell clones; format: cell-based; conditions: four K-R2- and K-R10-derived clones; 6-day
[3] = test system: H3K27Me3 peptides in K-P cells; experiment: Histone tail profiling by mass spectrometry; format: cell-based; conditions: 2 or 10 µM, 3 days, vs DMSO control
Summary of the method: (§1)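 Karpas422 parental cells were grown in RPMI-1640 with 10% FBS at 37 °C and 5% CO2. Histones were extracted from pellets of 5 × 10^6 cells with a histone purification kit. Free lysines were blocked by derivatization, and methylated H3 peptides were then analysed by high-resolution mass spectrometry.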

[4] = test system: H3K4, K9, K36 and K79 methylation; experiment: Western blot and histone profiling of other H3 methylation marks; format: cell-based; conditions: 2 or 10 µM, 3 days
Summary of the method: as §1

[5] = test system: H3K27Me2 and Me3 in K-P cells; experiment: Western blot of H3K27 methylation; format: cell-based; conditions: K-P cells treated with increasing doses
EZH2 WT = conditions: read-out: half-maximal inhibition (IC50); cited from earlier work
EZH2 Y641 mutant = conditions: read-out: half-maximal inhibition (IC50); cited from earlier work
[6] = test system: K-P (KARPAS422-parental cells); conditions: 6-day, compared with EI1
tumor xenograft = conditions: high-dose treatment; after cessation of the dosing; cited from earlier work
WSU-DLCL2 xenograft = conditions: high-dose; 28-day treatment cycle; cited from earlier work

Chain of PRC2^Y111L (Q15910 whole entry Y111L): as the sequence (Q15910 whole entry Y641N/Y661D) above, with Y111L, N641Y, D661Y counted along it
Chain of PRC2^Y111L (O75530 whole entry partner): as the sequence (O75530 whole entry partner) above
Chain of PRC2^Y111L (Q15022 whole entry partner): as the sequence (Q15022 whole entry partner) above
Chain of PRC2^WT (Q15910 whole entry): as the sequence (Q15910 whole entry Y641N/Y661D) above, with N641Y, D661Y counted along it
Chain of PRC2^WT (O75530 whole entry partner): as the sequence (O75530 whole entry partner) above
Chain of PRC2^WT (Q15022 whole entry partner): as the sequence (Q15022 whole entry partner) above

Row | IC50 (PRC2^WT; substrate H3K27Me0 peptide) | IC50 (PRC2^WT; substrate H3K27Me1 peptide) | IC50 (PRC2^Y111L; substrate H3K27Me0 peptide) | IC50 (PRC2^Y111L; substrate H3K27Me1 peptide) | IC50 Y111L (PRC2^Y111L; substrate H3K27Me0 peptide) | IC50 Y111L (PRC2^Y111L; substrate H3K27Me1 peptide) | IC50 against PRC2^Y641N/Y661D, fold weaker compared with PRC2^Y641N (PRC2^Y641N/Y661D; 1 μM SAM, both H3K27Me1 and Me2 substrates) | IC50 (PRC2^Y641N/Y661D; substrate H3K27Me1 peptide) | IC50 (PRC2^Y641N/Y661D; substrate H3K27Me2 peptide) | Compound | reduction of BrdU incorporation compared with DMSO control [1] | growth inhibition in cell proliferation assay [2] | decrease of K27Me3 methylated peptides [3] | decrease in H3K4, K9, K36 and K79 methylation [4] | H3K27Me2 and Me3 levels (western blot) [5] | IC50 (EZH2 WT) | IC50 (EZH2 Y641 mutant) | growth arrest (growth inhibition) in proliferation assay [6] | anti-tumor effect in tumor xenograft studies (tumor xenograft) | anti-tumor effect in WSU-DLCL2 xenograft model (WSU-DLCL2 xenograft)
1 | 0.02 µM | 0.009 µM | 3.1 µM | 4.2 µM | inactive | inactive | > 300 fold | > 25 µM | > 25 µM | CCC(CC)n1ccc2c(C(=O)NCc3c(C)cc(C)[nH]c3=O)cc(C#N)cc21 [EI1] | > 90% | refractory | > 2 fold | no noticeable decrease | both H3K27Me2 and Me3 levels decreased | 0.01 to 0.02 µM | 0.01 to 0.02 µM | – | – | –
2 | – | – | – | – | – | – | – | – | – | CCN(c1cc(-c2ccc(CN3CCOCC3)cc2)cc(C(=O)NCc2c(C)cc(C)[nH]c2=O)c1C)C1CCOCC1 [EPZ-6438, reference compound] | > 90% | refractory | – | no noticeable decrease | – | – | – | more potent in inducing growth arrest | complete tumor regression without tumor regrowth | partial tumor regression
